Entries after “also recorded” stand apart in the source; their conditions may differ. Like-named read-outs stand apart in the source and are kept apart here.
How the values were obtained:
[1] = biological target: T1, hCB2R (Homo sapiens, UniProt P34972); assay: [3H]CP55940 displacement assay, hCB2R CHO membranes; format: binding; conditions: for Ki: Ki hCB2R, [3H]CP55940 displacement, CHO membranes stably expressing hCB2R; for Selectivity, ratio of Ki (CB1R)/Ki (CB2R): hCB2R over hCB1R
[2] = biological target: hCB1R (Homo sapiens, UniProt P21554); assay: [3H]CP55940 displacement assay, hCB1R CHO membranes; format: binding
Method in brief: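 Competitive radioligand binding on membranes from CHO cells stably expressing hCB1R. Test compound displaces radioligand, and Ki is derived from that displacement. Selectivity calculated as Ki(CB1R)/Ki(CB2R). Means of at least three independent experiments, each in duplicate.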

[3] = biological target: T1, hCB2R; assay: HTRF cAMP assay in CHO cells stably expressing hCB2R; format: cell-based; conditions: for Function: hCB2R cAMP assay
Method in brief: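 Cells stably expressing hCB2R; inhibition of cAMP accumulation read by HTRF. […] Emax expressed as % of the reference full agonist APD371. Means of four or seven independent experiments run in technical replicates.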

[4] = tested on: hCB2R-CHO cells; assay: co-staining with LysoTracker, super-resolution confocal microscopy; format: cell-based, human; conditions: 15 min
Method in brief: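 Live hCB2R-overexpressing CHO cells exposed for 15 min to the fluorescent probe together with LysoTracker as lysosome marker. Imaged by super-resolution confocal microscopy and channels merged to assess overlap. Three independent experiments, with five fields examined each.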

[5] = biological target: T1, hCB2R; assay: TR-FRET kinetic binding characterization on HEK293-hCB2R cell membranes
[6] = tested on: primary human macrophages; assay: confocal microscopy of primary human macrophages; format: cell-based; conditions: 0.8 μM, 15 min, endogenous CB2R
[7] = biological target: hCB2R overexpressing CHO cells (Homo sapiens, UniProt P34972); assay: super-resolution confocal imaging, mean fluorescence intensity of labeled CB2R; format: cell-based; conditions: 0.8 μM probe, 15 min
Method in brief: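 Live hCB2R-overexpressing CHO cells stained with fluorescent probe plus Hoechst 33342 nuclear counterstain. Cells optically sectioned by confocal laser-scanning microscopy with an Airyscan detector (super-resolution).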

[8] = tested on: hCB2R-CHO cells; assay: endocytosis blocking study; format: cell-based, human; conditions: pretreatment 30 min with 0.4 M sucrose and 5 μg mL−1 filipin, probe 10 min
[9] = biological target: T1, hCB2R; format: cell-based; conditions: 0.014 to 10 μM, live CHO cells hCB2R vs hCB1R and wt
[10] = EC50 (column EC50 or IC50), agonists, HTRF cAMP assay, cells stably expressing hCB2R
[11] = normalized to reference full agonist APD371
[12] = read-out: IC50 (column EC50 or IC50), inverse agonists, HTRF cAMP assay, cells stably expressing hCB2R

Sequence of hCB1R (P21554 whole entry): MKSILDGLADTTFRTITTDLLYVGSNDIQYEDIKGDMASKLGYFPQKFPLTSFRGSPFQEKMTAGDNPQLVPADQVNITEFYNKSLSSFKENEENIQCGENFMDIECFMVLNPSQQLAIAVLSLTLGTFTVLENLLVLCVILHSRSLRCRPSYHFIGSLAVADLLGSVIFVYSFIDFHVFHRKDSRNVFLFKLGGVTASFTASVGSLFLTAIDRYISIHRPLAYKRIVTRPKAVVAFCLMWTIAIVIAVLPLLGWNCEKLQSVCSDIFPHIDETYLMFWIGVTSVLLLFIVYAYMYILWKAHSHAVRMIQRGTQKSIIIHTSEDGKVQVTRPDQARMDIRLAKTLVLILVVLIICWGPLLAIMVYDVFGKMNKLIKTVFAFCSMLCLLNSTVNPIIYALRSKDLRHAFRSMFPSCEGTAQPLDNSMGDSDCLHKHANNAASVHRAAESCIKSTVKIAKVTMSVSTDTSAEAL
Sequence of hCB2R overexpressing CHO cells (P34972 whole entry): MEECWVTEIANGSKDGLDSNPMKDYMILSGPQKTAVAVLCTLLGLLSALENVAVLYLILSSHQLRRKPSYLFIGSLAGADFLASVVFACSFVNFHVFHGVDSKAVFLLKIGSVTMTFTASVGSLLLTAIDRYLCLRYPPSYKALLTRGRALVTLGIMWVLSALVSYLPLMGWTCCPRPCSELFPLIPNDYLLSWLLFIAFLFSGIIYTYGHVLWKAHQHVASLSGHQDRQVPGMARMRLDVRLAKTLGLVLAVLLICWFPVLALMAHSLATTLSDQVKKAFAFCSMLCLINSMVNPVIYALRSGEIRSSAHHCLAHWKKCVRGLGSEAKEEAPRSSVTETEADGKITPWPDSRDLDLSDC
T1 sequence (P34972 whole entry): as above

Compound	Ki [1] [µM]	Selectivity, ratio of Ki (CB1R)/Ki (CB2R) [1]	Ki [2] [µM]	Emax ([3]; CHO) [%]	Function [3]	also measured
CCC(CC)(NC(=O)c1ccc(C2CC2)c(Cc2ccc(F)cc2)n1)C(=O)NCCOCCOCCNC(=O)OC(C)(C)C [Compound 10b, TERT-BUTYL (1-(5-CYCLOPROPYL-6-(4-FLUOROBENZYL)PYRIDIN-2-YL)-3,3-DIETHYL-1,4-DIOXO-8,11-DIOXA-2,5-DIAZATRIDECAN-13-YL)CARBAMATE]	0.006	78	0.466	83	partial agonist	EC50 [3, 10]: 0.049 µM
CCC(CC)(NC(=O)c1ccc(N2CC(OC)C2)c(OC[C@H]2C[C@@H]2CO)n1)C(=O)NCCOCCOCCNC(=O)OC(C)(C)C [Compound 11b, TERT-BUTYL (3,3-DIETHYL-1-(6-(((1S,2S)-2-(HYDROXYMETHYL)CYCLOPROPYL)METHOXY)-5-(3-METHOXYAZETIDIN-1-YL)PYRIDIN-2-YL)-1,4-DIOXO-8,11-DIOXA-2,5-DIAZATRIDECAN-13-YL)CARBAMATE]	0.106	>94	> 10	-63	Inverse agonist	IC50 [3]: 0.088 µM
CCC(CC)(NC(=O)c1ccc(C2CC2)c(Cc2ccc(F)cc2)n1)C(=O)NCCOCCOCCOCCNC(=O)OC(C)(C)C [Compound 10c, TERT-BUTYL (1-(5-CYCLOPROPYL-6-(4-FLUOROBENZYL)PYRIDIN-2-YL)-3,3-DIETHYL-1,4-DIOXO-8,11,14-TRIOXA-2,5-DIAZAHEXADECAN-16-YL)CARBAMATE]	0.063	12	0.748	–	–	–
N-(1-(3',6'-BIS(DIMETHYLAMINO)-3-OXO-3H-SPIRO[ISOBENZOFURAN-1,9'-XANTHEN]-5/6-YL)-13-ETHYL-1,12-DIOXO-5,8-DIOXA-2,11-DIAZAPENTADECAN-13-YL)-5-CYCLOPROPYL-6-(4-FLUOROBENZYL)PICOLINAMIDE [Compound 12]	–	–	–	–	partial agonism; also recorded: Partial agonist	co-localization with LysoTracker [4]: partial overlap but no clear co-localization; kinetic binding characterization [5]: fast association and appropriate residence time; distribution pattern in human macrophages [6]: widely distributed within the cell; MFI of labeled CB2R in intracellular compartments [7]: 2575 ± 100 MFI; plasma membrane labelling intensity (MFI) of labeled CB2R [7]: 2090 ± 175 MFI; Emax [3, 11]: 80%; EC50 ([3]; read-out: EC50 (column EC50 or IC50), agonists, HTRF cAMP assay, cells stably expressing hCB2R): 0.082 µM; reduction of intracellular staining by endocytosis blockers [8]: 70%
CCC(CC)(NC(=O)c1ccc(N2CC(OC)C2)c(OC[C@H]2C[C@@H]2CO)n1)C(=O)NCCOCCOCCNC(=O)c1ccc2c(c1)C1(OC2=O)c2ccc(N(C)C)cc2[Si](C)(C)c2cc(N(C)C)ccc21 [Compound 17, N-(1-(3,7-BIS(DIMETHYLAMINO)-5,5-DIMETHYL-3'-OXO-3'H,5H-SPIRO[DIBENZO[B,E]SILINE-10,1'-ISOBENZOFURAN]-6'-YL)-13-ETHYL-1,12-DIOXO-5,8-DIOXA-2,11-DIAZAPENTADECAN-13-YL)-6-(((1S,2S)-2-(HYDROXYMETHYL)CYCLOPROPYL)METHOXY)-5-(3-METHOXYAZETIDIN-1-YL)PICOLINAMIDE]	–	–	–	-29	Inverse agonist	IC50 [3]: 0.129 µM
CCC(CC)(NC(=O)c1ccc(C2CC2)c(Cc2ccc(F)cc2)n1)C(=O)NCCOCCOCCOCCOCCNC(=O)OC(C)(C)C [Compound 10d, TERT-BUTYL (1-(5-CYCLOPROPYL-6-(4-FLUOROBENZYL)PYRIDIN-2-YL)-3,3-DIETHYL-1,4-DIOXO-8,11,14,17-TETRAOXA-2,5-DIAZANONADECAN-19-YL)CARBAMATE]	0.144	10	1.47	–	–	–
N-(1-(3',6'-BIS(DIMETHYLAMINO)-3-OXO-3H-SPIRO[ISOBENZOFURAN-1,9'-XANTHEN]-5/6-YL)-13-ETHYL-1,12-DIOXO-5,8-DIOXA-2,11-DIAZAPENTADECAN-13-YL)-6-(((1S,2S)-2-(HYDROXYMETHYL)CYCLOPROPYL)METHOXY)-5-(3-METHOXYAZETIDIN-1-YL)PICOLINAMIDE [Compound 16]	–	–	–	–	Inverse agonist	co-localization with LysoTracker [4]: clear co-localization pattern; kinetic binding characterization [5]: fast association and appropriate residence time; distribution pattern in human macrophages [6]: mainly localized on cellular membranes and partially in perinuclear dots; MFI of labeled CB2R in intracellular compartments [7]: 340 ± 13 MFI; plasma membrane labelling intensity (MFI) of labeled CB2R [7]: 350 ± 4 MFI; Emax [3, 11]: −29%; IC50 [3, 12]: 0.114 µM; reduction of intracellular staining by endocytosis blockers [8]: without affecting
3',6'-DIAMINO-5/6-((3,3-DIETHYL-1-(6-(((1S,2S)-2-(HYDROXYMETHYL)CYCLOPROPYL)METHOXY)-5-(3-METHOXYAZETIDIN-1-YL)PYRIDIN-2-YL)-1,4-DIOXO-8,11-DIOXA-2,5-DIAZATRIDECAN-13-YL)CARBAMOYL)-3-OXO-3H-SPIRO[ISOBENZOFURAN-1,9'-XANTHENE]-4',5'-DISULFONIC ACID [Compound 18]	–	–	–	–	Inverse agonist	Emax [3, 11]: −26%; IC50 [3, 12]: 0.262 µM; selectivity and specificity for hCB2R in flow cytometry [9]: high selectivity even at very high concentrations
CCC(CC)(NC(=O)c1ccc(C2CC2)c(Cc2ccc(F)cc2)n1)C(=O)NCCOCCOCCNC(=O)c1ccc2c(c1)C1(OC2=O)c2ccc(N(C)C)cc2[Si](C)(C)c2cc(N(C)C)ccc21 [Compound 13, N-(1-(3,7-BIS(DIMETHYLAMINO)-5,5-DIMETHYL-3'-OXO-3'H,5H-SPIRO[DIBENZO[B,E]SILINE-10,1'-ISOBENZOFURAN]-6'-YL)-13-ETHYL-1,12-DIOXO-5,8-DIOXA-2,11-DIAZAPENTADECAN-13-YL)-5-CYCLOPROPYL-6-(4-FLUOROBENZYL)PICOLINAMIDE]	–	–	–	127	full agonism; also recorded: Full agonist	EC50 [3, 10]: 0.528 µM
CCC(CC)(NC(=O)c1ccc(C2CC2)c(Cc2ccc(F)cc2)n1)C(=O)NCCOCCNC(=O)OC(C)(C)C [Compound 10a, TERT-BUTYL (2-(2-(2-(5-CYCLOPROPYL-6-(4-FLUOROBENZYL)PICOLINAMIDO)-2-ETHYLBUTANAMIDO)ETHOXY)ETHYL)CARBAMATE]	0.028	30	0.836	–	–	–
CCC(CC)(NC(=O)c1ccc(C2CC2)c(Cc2ccc(F)cc2)n1)C(=O)NCCOCCOCCNC(=O)c1ccc2c(c1)C(=O)OC21c2ccc(N)c(S(=O)(=O)O)c2Oc2c1ccc(N)c2S(=O)(=O)O [Compound 14, 3',6'-DIAMINO-5-((1-(5-CYCLOPROPYL-6-(4-FLUOROBENZYL)PYRIDIN-2-YL)-3,3-DIETHYL-1,4-DIOXO-8,11-DIOXA-2,5-DIAZATRIDECAN-13-YL)CARBAMOYL)-3-OXO-3H-SPIRO[ISOBENZOFURAN-1,9'-XANTHENE]-4',5'-DISULFONIC ACID]	–	–	–	79	partial agonism; also recorded: Partial agonist	EC50 [3, 10]: 0.077 µM; selectivity and specificity for hCB2R in flow cytometry [9]: high selectivity even at very high concentrations
CCC(CC)(NC(=O)c1ccc(N2CC(OC)C2)c(OC[C@H]2C[C@@H]2CO)n1)C(=O)NCCOCCOCCOCCNC(=O)OC(C)(C)C [Compound 11c, TERT-BUTYL (3,3-DIETHYL-1-(6-(((1S,2S)-2-(HYDROXYMETHYL)CYCLOPROPYL)METHOXY)-5-(3-METHOXYAZETIDIN-1-YL)PYRIDIN-2-YL)-1,4-DIOXO-8,11,14-TRIOXA-2,5-DIAZAHEXADECAN-16-YL)CARBAMATE]	> 10	–	> 10	–	–	–
CCC(CC)(NC(=O)c1ccc(N2CC(OC)C2)c(OC[C@H]2C[C@@H]2CO)n1)C(=O)NCCOCCNC(=O)OC(C)(C)C [Compound 11a, TERT-BUTYL (2-(2-(2-ETHYL-2-(6-(((1S,2S)-2-(HYDROXYMETHYL)CYCLOPROPYL)METHOXY)-5-(3-METHOXYAZETIDIN-1-YL)PICOLINAMIDO)BUTANAMIDO)ETHOXY)ETHYL)CARBAMATE]	2.06	>4	> 10	–	–	–
